Compound activity: PubChem BioAssay, The Scripps Research Institute Molecular Screening Center
Shown are actives, neighbours in structure and some others; about 1.7% of the full set was active somewhere.
CHO-K1 Ca ag: counter-screen for M1 agonists: effect in parental CHO-K1 cells. Fluo-8 calcium fluorescence; scaled to maximal ATP response, vehicle zero. activation, % at 3 µM. 360,000 compounds, 0.48% hits. AID 602248, 2012; in the data active means activation above about 15%;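 further: untransfected CHO-K1 host cells lacking M1 receptor as counterscreen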
CHRM5 agonist: human M5 muscarinic receptor agonists, primary screen, CHO-K1 cells, Fluo-8 calcium fluorescence; activation, % at 3 µM; 360,000 compounds, 0.19% hits; CHO-K1 hM5 cells; 0% DMSO wells, 100% maximal acetylcholine response;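 active means activation above the run's mean over test compounds plus 3 SD, cut at about 23% in these data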;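 further: signal is peak over basal fluorescence ratio across the kinetic read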
Target sequence (P08912 whole entry, looked up): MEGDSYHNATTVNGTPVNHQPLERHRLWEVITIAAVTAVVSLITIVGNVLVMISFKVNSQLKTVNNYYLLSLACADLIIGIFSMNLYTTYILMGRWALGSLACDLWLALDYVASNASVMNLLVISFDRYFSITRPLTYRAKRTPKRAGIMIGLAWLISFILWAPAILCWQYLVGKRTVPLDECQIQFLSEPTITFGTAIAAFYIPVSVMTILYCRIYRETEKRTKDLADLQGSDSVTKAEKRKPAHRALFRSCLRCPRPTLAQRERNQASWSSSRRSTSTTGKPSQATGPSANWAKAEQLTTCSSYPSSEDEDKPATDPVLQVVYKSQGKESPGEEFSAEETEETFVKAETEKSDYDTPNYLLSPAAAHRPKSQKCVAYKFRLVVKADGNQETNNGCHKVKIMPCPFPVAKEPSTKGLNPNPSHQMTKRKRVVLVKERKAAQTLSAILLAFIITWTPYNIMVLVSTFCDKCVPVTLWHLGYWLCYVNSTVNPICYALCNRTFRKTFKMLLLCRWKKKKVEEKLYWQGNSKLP
CHRM5 antagonist: human M5 muscarinic receptor antagonists, primary screen, CHO cells, Fluo-8 calcium fluorescence; 360,000 compounds, 0.59% hits; Muscarinic acetylcholine receptor M5 (Homo sapiens), P08912; CHO-hM5 cells, ACh EC80; inhibition, % at 3 µM;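 active means inhibition above a per-plate cutoff, the mean of that plate's test compounds plus 3 SD, cut at about 27% in these data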;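 further: 0% = acetylcholine EC80 with DMSO and 100% = DMSO without agonist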
CHO-K1 Ca antag: counter-screen for M1 antagonists: effect in parental CHO-K1 cells; 360,000 compounds, 0.6% hits; ATP-induced calcium, Fluo-8 fluorescence; AID 602250; inhibition, % at 3 µM;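 active means inhibition above a per-plate cutoff, the plate's mean sample inhibition plus 3 SD, cut at about 24% in these data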;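 further: 0% = DMSO plus EC80 ATP and 100% = DMSO alone without ATP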
M5 PAM: human M5 muscarinic receptor positive allosteric modulators, primary screen, CHO-K1 cells, Fluo-8 calcium fluorescence. AID 624038, 2012. 360,000 compounds, 0.3% hits. CHO-K1 hM5, ACh EC20 PAM; 0% = ACh EC20, 100% = ACh EC100. activation, % at 3 µM;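 active means activation above the run cutoff, the mean activation of all test compounds plus 3 SD, cut at about 18% in these data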
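System – CHO-K1 hM5 cells · Compound – 3 µM, single dose · Incubation – compound preincubation 140 s before EC20 acetylcholine addition · Technique – Fluo-8 calcium fluorescence · Measure – Max/basal fluorescence ratio as % of EC20–EC100 ACh window · Benchmarks – low control EC20 acetylcholine (0%), high control EC100 acetylcholine (100%) · Replication – singlicate, one well per test compound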
CHO-K1 Ca PAM: nonselective calcium activators in parental CHO-K1 cells, primary screen, counter-screen for M1 PAM project, cell-based, Fluo-8 calcium fluorescence, full deck, 1536-well; ATP EC20; 0% at ATP EC20, 100% at ATP max; activation, % at 3 µM; 360,000 compounds, 0.02% hits;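 active means activation above the run cutoff, the mean activation of all test compounds plus 3 SD, cut at about 40% in these data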;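 further: peak over basal fluorescence ratio in a 140 s read after ATP addition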
Starred values were filed as active, the others as inactive.

SMILES	CHO-K1 Ca ag	CHRM5 agonist	CHRM5 antagonist	CHO-K1 Ca antag	M5 PAM	CHO-K1 Ca PAM
COc1ccc(S(=O)(=O)Cc2ccc(C(=O)NCc3ccccc3)o2)cc1	5	2	2	-9	2	-2
NCCCCCc1nnc(SCc2ccc(Cl)c(Cl)c2)o1	1	-7	36*	1	-19	13
CCOC(=O)C1(CCOc2ccccc2)CCN(Cc2ccc(OC)cc2)CC1	18*	-16	15	5	-29	11
Cc1ccc(N/C(N)=N/c2nc(C)cc(N3CCCCC3)n2)c(C)c1	11	-1	24	25*	-17	4
CN(Cc1nccs1)C(=O)c1ccc(OC2CCN(CCc3ccccc3)CC2)cc1	4	-6	9	-5	-13	8
Cc1cc2c(sc3ccccc32)c(C)n1	0	-4	-6	-8	9	-3
O=C(Cn1cccc1C(=O)c1ccccc1)NCc1ccc2c(c1)OCO2	-1	-2	-1	53*	-4	2
NC(=O)c1ccsc1NC(=O)COC(=O)/C=C/c1ccccc1	15	7	23	27*	-30	-18
O=C(Nc1cc(Oc2ccc(Cl)cc2)cc([N+](=O)[O-])c1)c1ccco1	-1	-2	6	2	-9	-8
Oc1ccc(Br)cc1-c1cc(-c2ccccc2F)[nH]n1	0	2	1	26*	-5	-4
CCN1CCN(CCC(=O)Nc2ccc(Br)c(C)c2)CC1	0	-6	-13	-18	20*	16
Cc1nn(CC(=O)NCc2ccc(C(=O)O)cc2)c(C)c1[N+](=O)[O-]	2	0	12	24*	-15	-15
Cc1ccc([C@H]2C(C(=O)O)=CC[C@@H](c3cccs3)N2S(=O)(=O)c2ccc(C)cc2)cc1	0	-2	-3	-10	3	14
CCOC(=O)C1=C(c2ccccc2)NC(=O)NC1c1ccc(O)c(OCC)c1 (stereo unspecified)	0	-3	8	-11	-2	-1
CCN(CC)CCn1c2c(c(SCC(=O)Nc3ccc(C(C)C)cc3)nc1=O)CCCC2	0	-8	2	-10	-2	15
COc1ccc(NS(=O)(=O)c2cccc(NC(=O)c3ccc(Cl)nc3)c2)cc1	12	5	35*	43*	-18	-8
Cc1nc(CN(C)C(=O)c2ccccc2OC2CCN(S(C)(=O)=O)CC2)cs1	0	2	4	-5	-2	4
O=C1CNC(=S)N1c1nc2ccccc2s1	1	-2	1	-2	7	3
Nc1[nH]n(-c2ccccc2)c(=O)c1N=Nc1ccccc1[N+](=O)[O-]	0	-4	0	-4	-1	-9
CCNC(=O)C/C(C)=N/NC(=O)C12CC3CC(CC(C3)C1)C2	0	1	4	24*	-10	-7
Cc1cc([N+](=O)[O-])c(C)cc1-c1ccc(/C=N/n2cnnc2)o1	0	-4	8	6	0	-10
COc1ccc(F)cc1CSc1nnnn1-c1ccc(O)cc1	6	-1	-1	-7	-5	2
CCOC(=O)c1c(C)[nH]c(C(=O)NNC(=O)c2ccccc2)c1C	0	0	3	-8	-2	6
O=C(Cn1nnc(-c2ccccc2F)n1)Nc1ccc(C(=O)N2CCOCC2)cc1	1	0	1	-6	0	11
CC(C)OCCCNC(=S)N1CCC(C(=O)c2ccc(F)cc2)CC1	6	3	18	-3	-5	17
SMILES	CHO-K1 Ca ag	CHRM5 agonist	CHRM5 antagonist	CHO-K1 Ca antag	M5 PAM	CHO-K1 Ca PAM
COc1ccc(C2c3cc(OC)c(OC)cc3CCN2C(=O)c2ccccc2)cc1OC (stereo unspecified)	0	-1	0	0	-5	4
NC(=O)c1ccc(C(=O)N/N=C(/Cc2ccccc2)c2ccccc2)cc1	0	-5	-9	-6	5	7
Cc1csc(NC(=O)Cc2ccc(Cl)cc2)n1	1	3	-1	-9	5	6
COc1ccc(CCNc2ncnc3c2oc2ccccc23)cc1OC	15	7	50*	44*	-16	-10
CCCN(C(=O)c1cn(CC)c2nc(C)ccc2c1=O)c1c(N)n(Cc2ccccc2)c(=O)[nH]c1=O	-1	-3	2	-5	-2	8
CC1CCCCC12NC(=O)N(CC(=O)NCc1ccc3c(c1)OCO3)C2=O (stereo unspecified)	1	5	9	-2	-1	7
CC(C)CCNC(=O)C1CCCN(S(=O)(=O)c2ccc(-n3cnnn3)cc2)C1 (stereo unspecified)	0	-1	17	6	5	-1
O=C(O)CSc1nnc(CSc2nc3ccccc3s2)n1-c1ccccc1	1	-4	-4	-4	20*	0
O=[N+]([O-])c1cccc(NC(=S)NCCc2ccccc2)c1	12	2	23	31*	-16	-10
COC(=O)C1CCN(C(=O)c2cc(-c3ccc(Cl)s3)nc3ccccc23)CC1	9	0	17	-9	-24	4
O=C(NCCO)N1c2ccccc2Sc2ccccc21	1	-8	1	-2	-4	10
COc1ccc(NC(=O)c2[nH]ncc2[N+](=O)[O-])cc1	0	0	-9	-15	18*	4
O=C(NCC1CCCO1)c1ccccc1OCc1ccc(F)cc1 (stereo unspecified)	23*	-1	3	10	3	-2
COc1ccc(OC)c(S(=O)(=O)Nc2ccc3oc(C)c(C(C)=O)c3c2)c1	10	2	8	-10	-7	4
O=C(Oc1ccc(Br)cc1C(=S)N1CCCC1)c1ccccc1Cl	0	-7	-17	0	20*	-2
CNC(=S)NC1CC2CCCC(C1)N2Cc1ccc(C)cc1 (stereo unspecified)	0	-8	4	-9	28*	-9
O=C(C[n+]1cc(-c2ccc(F)cc2)n2c1CCC2)N1c2ccccc2Sc2ccccc21	1	-8	97*	-12	-19	27
O=[N+]([O-])c1ccc(N2CCN(C(=S)NCc3ccc(Cl)cc3)CC2)cc1	9	2	29*	22	-20	-9
